According to ChEMBL document CHEMBL1759890, “3,5-Disubstituted-indole-7-carboxamides: the discovery of a novel series of potent, selective inhibitors of IKK-β” (Bioorg Med Chem Lett, 2011):

What was measured:
[1] = target: Tyrosine-protein kinase BTK (Homo sapiens, UniProt Q06187); assay: Inhibition of BTK
[2] = target: T1, Inhibitor of nuclear factor kappa-B kinase subunit alpha (Homo sapiens, UniProt O15111); assay: Inhibition of IKK-alpha
T1 sequence (O15111 whole entry): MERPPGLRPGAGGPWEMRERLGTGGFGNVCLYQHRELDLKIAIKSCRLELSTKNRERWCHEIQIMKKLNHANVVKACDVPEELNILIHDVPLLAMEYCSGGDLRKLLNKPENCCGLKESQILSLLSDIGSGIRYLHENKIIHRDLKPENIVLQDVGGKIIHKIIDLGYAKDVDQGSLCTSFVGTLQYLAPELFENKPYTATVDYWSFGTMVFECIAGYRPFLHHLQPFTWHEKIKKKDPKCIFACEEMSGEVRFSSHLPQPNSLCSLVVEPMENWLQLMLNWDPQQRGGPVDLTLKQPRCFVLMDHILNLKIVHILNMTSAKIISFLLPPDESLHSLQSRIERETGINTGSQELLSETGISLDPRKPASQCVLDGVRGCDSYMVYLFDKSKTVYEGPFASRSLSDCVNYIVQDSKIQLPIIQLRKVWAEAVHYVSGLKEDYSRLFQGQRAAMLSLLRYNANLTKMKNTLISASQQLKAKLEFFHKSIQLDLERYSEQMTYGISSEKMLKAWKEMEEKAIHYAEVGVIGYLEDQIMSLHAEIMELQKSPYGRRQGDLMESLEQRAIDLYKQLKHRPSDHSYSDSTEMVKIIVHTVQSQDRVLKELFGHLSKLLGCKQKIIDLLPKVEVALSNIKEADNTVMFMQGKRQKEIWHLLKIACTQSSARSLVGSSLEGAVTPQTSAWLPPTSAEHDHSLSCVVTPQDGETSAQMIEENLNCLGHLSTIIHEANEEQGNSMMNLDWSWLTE
How it was run: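 Done the same way as the IKK-β TR-FRET assay but with 6-His-tagged full-length IKK-α. Buffer is 50 mM HEPES, 10 mM MgCl₂, 1 mM CHAPS pH 7.4, 1 mM DTT, 0.01% w/v BSA. GST-IκBα substrate 25 nM final, ATP 1 μM final, DMSO below 5% final. Error about ±0.3 log units.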

[3] = target: T2, Inhibitor of nuclear factor kappa-B kinase subunit beta (Homo sapiens, UniProt O14920); assay: Inhibition of IKK-beta in human A549 cells assessed as TNF-alpha-induced Nuclear factor-kappa-B nuclear translocation
T2 sequence (O14920 whole entry): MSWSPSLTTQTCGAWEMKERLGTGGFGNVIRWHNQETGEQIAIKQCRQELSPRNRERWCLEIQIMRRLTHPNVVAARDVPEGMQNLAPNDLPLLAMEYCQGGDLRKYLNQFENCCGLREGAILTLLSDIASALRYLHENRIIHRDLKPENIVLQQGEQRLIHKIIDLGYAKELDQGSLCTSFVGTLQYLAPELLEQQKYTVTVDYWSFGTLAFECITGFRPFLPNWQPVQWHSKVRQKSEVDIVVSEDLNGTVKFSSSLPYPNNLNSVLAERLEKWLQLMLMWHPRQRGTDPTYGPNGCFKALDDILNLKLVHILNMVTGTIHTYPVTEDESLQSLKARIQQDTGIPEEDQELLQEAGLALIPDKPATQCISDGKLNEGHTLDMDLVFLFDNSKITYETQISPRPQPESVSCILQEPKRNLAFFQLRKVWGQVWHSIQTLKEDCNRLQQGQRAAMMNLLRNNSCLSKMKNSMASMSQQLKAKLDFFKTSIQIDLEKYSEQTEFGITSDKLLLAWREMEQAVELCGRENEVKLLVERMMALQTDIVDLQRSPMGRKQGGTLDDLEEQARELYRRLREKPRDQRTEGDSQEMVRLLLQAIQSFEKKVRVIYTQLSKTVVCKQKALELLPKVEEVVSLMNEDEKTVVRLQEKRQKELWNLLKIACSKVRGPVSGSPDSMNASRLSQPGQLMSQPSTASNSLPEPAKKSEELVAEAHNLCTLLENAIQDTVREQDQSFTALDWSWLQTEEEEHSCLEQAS

[4] = target: T3, Serine/threonine-protein kinase TBK1 (Homo sapiens, UniProt Q9UHD2); assay: Inhibition of TBK-1
T3 sequence (Q9UHD2 whole entry): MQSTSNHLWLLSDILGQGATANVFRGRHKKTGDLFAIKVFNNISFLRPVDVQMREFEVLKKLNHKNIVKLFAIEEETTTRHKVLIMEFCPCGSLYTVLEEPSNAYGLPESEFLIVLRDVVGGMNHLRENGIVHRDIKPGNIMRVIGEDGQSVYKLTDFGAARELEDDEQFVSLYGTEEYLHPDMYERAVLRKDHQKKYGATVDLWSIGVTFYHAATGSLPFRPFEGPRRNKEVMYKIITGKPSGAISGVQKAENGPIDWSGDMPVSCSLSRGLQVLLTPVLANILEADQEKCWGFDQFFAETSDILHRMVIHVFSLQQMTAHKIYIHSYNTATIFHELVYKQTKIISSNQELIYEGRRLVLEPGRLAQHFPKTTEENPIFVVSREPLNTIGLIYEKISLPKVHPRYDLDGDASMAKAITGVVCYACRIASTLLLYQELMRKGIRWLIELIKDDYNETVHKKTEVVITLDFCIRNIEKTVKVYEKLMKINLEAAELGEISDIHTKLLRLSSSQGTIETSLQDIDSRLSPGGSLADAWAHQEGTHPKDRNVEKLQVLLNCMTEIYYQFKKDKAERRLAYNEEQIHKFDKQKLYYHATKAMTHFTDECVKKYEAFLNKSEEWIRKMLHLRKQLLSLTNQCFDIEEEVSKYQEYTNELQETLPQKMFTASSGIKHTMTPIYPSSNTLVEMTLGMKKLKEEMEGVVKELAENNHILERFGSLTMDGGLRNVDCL

PBMC = assay: Antiinflammatory activity in human PBMC assessed as inhibition of LPS-induced TNF-alpha production; format: functional, cell-based
How it was run: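 Human peripheral blood mononuclear cells stimulated with LPS. Read-out is inhibition of TNF-α production, reported as pIC50.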

[5] = target: Casein kinase I isoform epsilon (Homo sapiens, UniProt P49674); assay: Binding affinity to CSNK1eplison assessed as dissociation constant
Sequence of Casein kinase I isoform epsilon (P49674 whole entry, canonical isoform): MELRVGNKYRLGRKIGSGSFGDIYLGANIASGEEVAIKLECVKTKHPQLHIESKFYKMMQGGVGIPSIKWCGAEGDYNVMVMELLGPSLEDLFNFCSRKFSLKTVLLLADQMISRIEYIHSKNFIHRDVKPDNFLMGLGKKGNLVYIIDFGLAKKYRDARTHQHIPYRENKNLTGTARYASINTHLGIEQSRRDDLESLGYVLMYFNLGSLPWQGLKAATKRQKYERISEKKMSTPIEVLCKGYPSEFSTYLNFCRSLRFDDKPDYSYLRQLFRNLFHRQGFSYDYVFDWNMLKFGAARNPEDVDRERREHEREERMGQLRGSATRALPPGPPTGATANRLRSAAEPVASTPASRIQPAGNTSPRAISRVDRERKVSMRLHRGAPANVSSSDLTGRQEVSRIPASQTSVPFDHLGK

Sequence of Tyrosine-protein kinase BTK (Q06187 whole entry): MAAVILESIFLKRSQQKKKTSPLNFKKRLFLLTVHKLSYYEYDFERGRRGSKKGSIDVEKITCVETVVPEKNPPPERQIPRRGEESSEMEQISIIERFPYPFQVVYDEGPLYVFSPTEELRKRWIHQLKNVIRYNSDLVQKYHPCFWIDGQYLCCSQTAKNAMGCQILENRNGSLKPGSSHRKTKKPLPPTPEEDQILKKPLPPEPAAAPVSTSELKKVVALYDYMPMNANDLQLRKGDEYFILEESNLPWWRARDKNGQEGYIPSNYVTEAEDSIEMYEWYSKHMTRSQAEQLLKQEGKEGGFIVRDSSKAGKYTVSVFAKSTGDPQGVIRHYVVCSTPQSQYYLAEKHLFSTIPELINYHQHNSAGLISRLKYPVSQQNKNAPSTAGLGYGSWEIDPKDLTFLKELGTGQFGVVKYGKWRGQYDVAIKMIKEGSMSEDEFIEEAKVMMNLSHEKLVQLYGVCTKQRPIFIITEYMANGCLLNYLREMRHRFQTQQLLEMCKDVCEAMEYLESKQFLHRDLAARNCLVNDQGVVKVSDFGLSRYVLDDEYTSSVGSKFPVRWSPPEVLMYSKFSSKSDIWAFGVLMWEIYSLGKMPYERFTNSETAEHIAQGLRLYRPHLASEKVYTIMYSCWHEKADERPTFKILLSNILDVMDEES

**Q.** How did the IC50 [1] turn out when `CCCS(=O)(=O)N1CCC(c2c[nH]c3c(C(N)=O)cc(-c4ccccc4)cc23)CC1` was run?
**A.** 1.58 µM

**Q.** What about the IC50 [2] of the same compound?
**A.** 2 µM

**Q.** What about the IC50 [3] of the same compound?
**A.** 0.158 µM

**Q.** And the IC50 [4]?
**A.** > 3.16 µM

**Q.** And the IC50 (PBMC)?
**A.** 0.631 µM

**Q.** And the Kd [5]?
**A.** 1.58 µM
